Beta apoptosis: beta cell apoptosis inhibition; INS-1E cytokine-induced death, ATP luminescence, 48 h; percent of positive-control rescue, neutral wells zero; protection from apoptosis, % (concentration not given with the values); 300,000 tested, 0.8% active; AID 435005;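 active means Every replicate reaches about 75%, or at least half do and their mean reaches it too, limit read from the data; inconclusive means At least half of replicates reach the limit but their mean does not; inactive means Under half of replicates reach the limit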;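 further: higher means more ATP so stronger rescue from cytokine killing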
Efflux pump inh: inhibitors of Candida antifungal efflux pumps expressed in yeast; inhibition, % at 10 µM; 330,000 tested, 0.44% active; S. cerevisiae Candida pump triplex, Nile Red efflux;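 active means plate passing quality check with inhibition over a set limit, or well fluorescence over plate mean plus 4 SD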;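 further: Nile Red retained in pooled yeast measured as flow cytometry median fluorescence; higher means more Nile Red kept so more efflux inhibition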
WT yeast gro inh: growth inhibition of WT yeast, mitochondrial fusion screen | mitochondrial fusion phenotypic screen, WT strain | 190,000 tested, 2.1% active | inhibition, % at 10 µM | AID 1362; in the data active means inhibition above about 58%; tested in S. cerevisiae
CSC inhib: blocks cancer stem cells. cancer stem cell-like cells viability, luminescence. inhibition, % at 7.5 µM. 300,000 tested, 1.1% active. AID 2717; in the data active means inhibition above about 75%; inconclusive means no clear call, values can overlap the other calls; tested in HMLE shEcad cells
T cruzi repl: blocks replication of Trypanosoma cruzi | T. cruzi beta-gal in NIH3T3, luminescence, 90 h | inhibition, % (concentration not given with the values) | 300,000 tested, 1.4% active | AID 1885;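 active means mean inhibition across valid replicates above about 55%, limit read from the data; inconclusive means mean below that limit but half or more replicates reach it; inactive means mean below it, under half of replicates reach it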;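 further: signal also drops with host cell toxicity which is not excluded here; higher percent means less beta-gal luminescence so fewer parasites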
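System: mouse NIH/3T3 fibroblasts infected with β-gal-expressing T. cruzi Tulahuen C4 / Input: NIH/3T3 cells, 5,000 per well / Buffer or medium: Low-serum DMEM with 2% FBS / Probe or stimulus: 5000 reporter trypomastigotes per well / Schedule: ≥90 h infection period, 3 h prior cell attachment / Measured by: GalScreen luminescence, 60 min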
SUMO Mot1 rescue: SUMOylation pathway inhibition by Mot1-301 growth rescue. S. cerevisiae Mot1-301 growth rescue, ATP luminescence, 38.5C; percent above DMSO median, 100 means doubled. growth rescue, % at 18.8 µM. 320,000 tested, 1% active;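 active means every valid replicate shows activation above 250% relative to neutral control wells; inactive means the rest, any valid replicate at or below 250%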
Hits are given with their value; - = inactive; ? = inconclusive; . = no result shown. This is a sample that favours compounds with a hit; in the whole collection about 4.8% have one here.

SMILES	Beta apoptosis	Efflux pump inh	WT yeast gro inh	CSC inhib	T cruzi repl	SUMO Mot1 rescue
Cc1ccccc1N1CCN(c2ncnc3scc(-c4cccs4)c23)CC1	-	-	65	-	-	-
C=CC[C@H](CC(=O)OC(C)(C)C)C(=O)OC[C@H]1CCCN1C(=O)[C@@H](CC=C)CC(=O)N(CCO)Cc1ccccc1	-	-	.	.	.	-
Cc1c(C(=O)N2CCCCC2CCN2CCCC2=O)oc2c(F)cccc12 (configuration not stated)	-	-	.	-	-	-
CC(=O)c1cccc(NS(=O)(=O)c2ccc(N/C=C\C(=O)c3ccc(F)cc3)cc2)c1	98	-	-	-	-	-
O=C(O)c1cc(-c2ccc(/C=c3\sc4nc5ccc(Br)cc5n4c3=O)o2)ccc1Cl	-	1.6	.	-	-	-
O=C(O)CCCn1cc(NC(=O)c2c(F)cccc2F)cn1	-	-	-	-	-	-
COC(=O)c1cc(NS(=O)(=O)c2ccc(C(C)C)cc2)ccc1N1CCOCC1	-	-	.	-	-	314
COc1ccc([N+](=O)[O-])c(S(=O)(=O)c2ccc(Cl)cc2)n1	82.8	-	.	-	-	-
Cc1cc(C)c2nc(N(CCCN(C)C)C(=O)c3ccc4c(c3)CCCC4)sc2c1	.	-	.	-	58	-
CNc1nc2cc([N+](=O)[O-])c([N+](=O)[O-])cc2nc1NC	97.6	-	-	-	-	-
CN1CCN(CC(O)COc2ccc(Cl)cc2)CC1 (configuration not stated)	-	-	-	-	-	-
CN(CCN(C)C(C)(C)C)C(=O)C(c1ccccc1)c1ccccc1	-	-	.	-	-	-
CO/C([O-])=N/c1c[n+](-c2ccc(Cl)cc2)no1	-	-	-	-	-	290
CC(C)c1nc(CNC(=O)C2CCC(=O)N(CCc3cccc(F)c3)C2)cs1 (configuration not stated)	-	-	.	-	-	-
COC(=O)c1cc2c(ccn2-c2ccc(F)cc2)n1Cc1cccc(OC)c1	-	-	-	-	-	-
COc1cc(SC)ccc1C(=O)N1CCN(c2ccccc2)CC1	-	-	-	-	-	-
CCCCn1c(C2CCCCC2)nc2cc3[nH]c(=O)c(C(C)C)nc3cc21	.	-	.	81.0	-	-
CC(C)(C)c1ccc(OC(=O)c2ccc3nsnc3c2)cc1	-	-	73.1	-	-	-
CC(C)Nc1nc(Oc2cccc(Cl)c2Cl)cc(C(F)(F)F)n1	-	-	87.3	-	-	-
CCCCCn1c(CN2CCN(c3cc(Cl)ccc3C)CC2)nc2c1c(=O)[nH]c(=O)n2C	-	-	65.5	111.8	-	-
O=c1cc(N2CCCCC2)c(-c2ccccc2)nn1Cc1ccc(Cl)cc1Cl	-	-	73	83	-	-
Cc1ccccc1/C=C/C(=O)c1ccc([N+](=O)[O-])o1	122.4	-	.	-	-	-
COc1cc(C(=O)NC(=S)Nc2ccc(Cl)cn2)cc(OC)c1OC	-	-	.	-	-	-
CCCNC(=O)c1ccccc1NC(=O)c1ccc(CSc2ccccc2)cc1	-	-	-	.	-	358
O=C1c2ccccc2C(=O)c2c1cccc2N(CCO)CCO	-	-	.	-	-	-
SMILES	Beta apoptosis	Efflux pump inh	WT yeast gro inh	CSC inhib	T cruzi repl	SUMO Mot1 rescue
Cc1nnn(-c2nonc2N)c1C(=O)N/N=C/c1ccccc1O	85	-	-	-	-	-
O=C(c1cccc(S(=O)(=O)Nc2ccccc2F)c1)N1CCN(c2ccccc2F)CC1	-	-	-	-	-	-
CCc1ccc(Nc2nnc(SCC(=O)c3c(N)n(C4CC4)c(=O)[nH]c3=O)s2)cc1	-	-	.	.	.	-
Cc1cccc(NC(=O)c2ccc([N+](=O)[O-])o2)n1	.	-	-	-	-	-
Cc1ccccc1CC1SC(N)=NC1=O (configuration not stated)	-	-	.	-	-	-
CC(C)/C=C(/C(=O)c1ccc(Cl)cc1Cl)n1cncn1	-	-	.	-	-	-
Cc1ccccc1C(=O)Oc1ccc(Sc2ccc(O)cc2)cc1	-	-	87	-	-	-
CCOC(=O)c1c(NC(=O)Cn2cc([N+](=O)[O-])cn2)sc2c1CCC2	-	-	-	-	-	-
CCc1cccc(C)c1NC(=S)NCCc1c(C)[nH]c2ccc(C)cc12	-	-	62	-	-	-
O=C(c1cc(-c2cccc(Cl)c2)nc2ccccc12)N1CCN(c2ccccn2)CC1	96.5	-	.	-	-	-
CC(=O)Nc1ccc(C(=O)OCc2ccccc2Br)cc1	-	-	76	-	-	-
Cc1cc(C)n(-c2nc(SCCN(C)C)c3c4c(sc3n2)COC(C)(C)C4)n1	-	-	-	-	65	-
Oc1c(C(c2ccc(Cl)cc2)N2CCCC2)cc(Cl)c2cccnc12 (configuration not stated)	-	-	-	99.3	70.3	-
COc1cccc(OCc2cc(C(=O)NCc3cnc4ccccn34)no2)c1	-	-	.	-	-	-
Cc1nn(C(C)C)c(C)c1CN1CCCC(CCC(=O)NCc2ccccc2F)C1 (configuration not stated)	-	-	-	-	58	-
CCc1cc2cccc(C)c2nc1SCC(=O)c1ccc(NC(C)=O)cc1	-	-	-	121	-	-
O=C(NCc1ccc(F)cc1)C(c1ccccc1)c1ccccc1	-	-	.	-	-	-
Cn1cnnc1SCNC(=O)C(F)(F)F	-	-	-	-	-	-
CC1(C)C(=O)Nc2ccccc2N1C(=O)Cn1ncc(Cl)c(Cl)c1=O	-	-	.	?	55	-
O=c1cc2oc3cc(O)c(O)cc3c(-c3ccccc3[N+](=O)[O-])c-2cc1O	-	-	.	95	-	-
COc1ccc([C@H]2CC(=O)C=C(c3cccc(C(C)C)c3)C2)cc1	-	-	.	-	.	-
Cc1ccc(C(=O)N2CCN(c3ccc(C(F)(F)F)cn3)CC2)cc1	-	-	-	-	-	-
Cc1cc2c(cc1C)CSC(c1ccccc1OC(=O)C(C)(C)C)SC2	-	-	64	-	-	-
C=CCc1ccccc1OCC(O)CN1CCN(CCN2C(=O)c3cccc4cccc(c34)C2=O)CC1 (configuration not stated)	-	-	-	-	-	-
Cc1ccc(C(c2cc(Cl)c3cccnc3c2O)N2CCN(C)CC2)cc1 (configuration not stated)	-	-	.	115.2	-	-
CC(=O)NS(=O)(=O)c1ccc(N=c2ssc3c2-c2ccc(C)cc2NC3(C)C)cc1	-	-	-	-	-	-
CCN1/C(=C\C=C(C(C)=O)C(C)=O)Sc2ccccc21	-	-	-	-	-	-
CCOC(=O)Nc1c(Cl)n(C)c(=O)n(C)c1=O	-	-	.	-	-	-
CCOC(=O)c1cccc(C2=CC(=O)C[C@H](c3ccc(Cl)cc3)C2)c1	-	-	.	77	.	-
Cc1cc(/C=N/NC(N)=S)c(C)n1-c1cccc(Cl)c1	-	-	-	-	73	-
